In ChEMBL document CHEMBL1149287, “Synthetic bryostatin analogues activate the RasGRP1 signaling pathway” (J Med Chem, 2004) one finds Activity data, which are given here for three compounds.

The structures appear in SMILES notation. The source made the active and inactive calls. The rule behind the calls is not given here.

The subject of one assay is PBL. The experiment in a line: Induction of T cell activation marker CD69 expression in PBL cells. It is filed as functional, cell-based. The note with it: Homo sapiens. The method, boiled down: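 Human peripheral blood lymphocytes from a healthy donor, isolated on Ficoll-hypaque, treated immediately overnight in RPMI with 100 nM DAG analogue or DMSO; fixed in 2% paraformaldehyde, co-stained for CD4 (FITC) and CD69 (PE), analysed by flow cytometry.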

The target in assay [1] is T1, RAS guanyl-releasing protein 1 (Homo sapiens) (UniProt O95267).
T1 sequence (whole entry): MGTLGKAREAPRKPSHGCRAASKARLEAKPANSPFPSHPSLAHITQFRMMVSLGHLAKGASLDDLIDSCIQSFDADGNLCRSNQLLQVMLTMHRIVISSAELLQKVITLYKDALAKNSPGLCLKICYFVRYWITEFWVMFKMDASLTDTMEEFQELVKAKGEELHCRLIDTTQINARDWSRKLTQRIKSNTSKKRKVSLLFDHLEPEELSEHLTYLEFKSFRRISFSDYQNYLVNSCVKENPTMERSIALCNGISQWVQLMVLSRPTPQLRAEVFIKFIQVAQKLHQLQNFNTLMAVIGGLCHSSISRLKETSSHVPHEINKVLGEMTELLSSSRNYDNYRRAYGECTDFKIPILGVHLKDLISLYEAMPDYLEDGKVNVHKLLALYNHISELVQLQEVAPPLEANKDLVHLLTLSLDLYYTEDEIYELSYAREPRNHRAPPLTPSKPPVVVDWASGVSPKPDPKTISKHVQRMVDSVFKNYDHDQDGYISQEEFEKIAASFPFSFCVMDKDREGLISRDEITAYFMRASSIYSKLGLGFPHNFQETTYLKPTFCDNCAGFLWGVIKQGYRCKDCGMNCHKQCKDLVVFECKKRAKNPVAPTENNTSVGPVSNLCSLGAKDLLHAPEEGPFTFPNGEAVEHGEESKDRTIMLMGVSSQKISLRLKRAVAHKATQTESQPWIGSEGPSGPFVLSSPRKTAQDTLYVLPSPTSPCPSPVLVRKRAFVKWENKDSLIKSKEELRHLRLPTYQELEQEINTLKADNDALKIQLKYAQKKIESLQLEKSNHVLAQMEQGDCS
The experiment in a line: Induction of translocation of RasGRP1 to plasma membrane in HEK293 cells. It is filed as cell-based. In a few lines: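 HEK-293 cells on glass coverslips transfected with 5 μg pEF-GFP-RasGRP1 (or pEF-GFP), after 48 h given 100 nM DAG analogue or DMSO for 10 min at 37 °C, fixed in 4% paraformaldehyde; GFP location imaged by confocal microscopy, at least five 0.45 μm slices per cell.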

The test system of the next assay is Jurkat. The experiment in a line: Induction of T cell activation marker CD69 expression in Jurkat T cells at 100 nM. To be noted: Homo sapiens. Type of assay: functional, cell-based. The method, boiled down:
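Jurkat T cells kept in RPMI with 10% FBS, incubated overnight with 100 nM DAG analogue or DMSO, fixed in 2% paraformaldehyde, stained with PE-anti-CD69, surface CD69 read by FACS.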

The test system of assay [2] is Rat2. The experiment in a line: Accumulation of Ras-GTP level in Rat2 cells expressing empty pBabePuro vector. Type of assay: functional, cell-based. To be noted: Rattus norvegicus. The method, boiled down: (§1)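 Rat2 fibroblasts (DMEM, 10% FBS) stably carrying retroviral pBabePuro, empty or with human RasGRP1 cDNA, exposed 10 min to 100 nM DAG analogue or DMSO vehicle. Ras-GTP measured by Ras-binding-domain pulldown with pan-Ras immunoblot; phospho-Erk p44/p42 and total Ras by immunoblot.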

Assay [3] deals with Rat2. The experiment in a line: Induction of increase in Ras-GTP level in Rat2 cells expressing human […] at 100 nM. Type of assay: functional, cell-based. The method, boiled down: as §1
For assay [4], the system named is Thymocyte. The experiment in a line: Activation of ERK in wild type mouse thymocytes at 100 nM. It is filed as functional, cell-based. The method, boiled down: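 Wild-type mouse thymocytes (RPMI 1640, 10% FBS) exposed 10 min to DAG analogue at 100, 10 or 1 nM, then lysed; phospho-Erk p44/p42 detected by immunoblot.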
Assay [5] has as its system Thymocyte. The experiment in a line: Activation of ERK in knockout mouse RasGRP1- mutant thymocytes. It is filed as functional, cell-based. The method, boiled down: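 Thymocytes isolated in RPMI 1640 with 10% FBS from young wild-type or RasGRP1 knockout mice, given DMSO or DAG analogue for 10 min, then lysed and immunoblotted for phospho-Erk p44/p42.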
The subject of assay [6] is Lymphocyte. In words: Induction of T cell activation marker CD69 expression in concanavalin-A activated CD4+ mouse spleen lymphocytes. Type of assay: functional, tissue-based.
The subject of assay [7] is Lymphocyte. In words: Induction of T cell activation marker CD69 expression in concanavalin-A activated CD8+ mouse spleen lymphocytes. Type of assay: functional, tissue-based.

Consider `CCCCCCCC(=O)O[C@H]1/C(=C/C(=O)OC)CC2C[C@H]([C@@H](CC)OC)OC(=O)C[C@H](O)C[C@@H]3CCC[C@H](C[C@H]4CCO[C@H](/C=C/C(C)(C)[C@]1(O)O2)O4)O3`, for which the outcome (in the assay on PBL; in assay [1]; in the assay on Jurkat; in the assay on Rat2 [3]; with Thymocyte [4]; in the assay on Lymphocyte [6]) was Active. Further, in the assay on Lymphocyte [7], the outcome was Active. Besides, the outcome in the assay on Rat2 [2] and with Thymocyte [5] was inactive.

Regarding `CCCCCCCC(=O)O[C@H]1/C(=C/C(=O)OC)CC2C[C@H]([C@H](O)CC)OC(=O)C[C@H](O)C[C@@H]3CCC[C@H](C[C@H]4CCO[C@H](/C=C/C(C)(C)[C@]1(O)O2)O4)O3`, the result (in the assay on PBL; in assay [1]; with Jurkat; with Rat2 [3]; in the assay on Thymocyte [4]; in the assay on Lymphocyte [6]) was Active. In the assay on Lymphocyte [7], the outcome was Active. In addition, the outcome in the assay on Rat2 [2] and in the assay on Thymocyte [5] was inactive.

With `CCCCCCCCCCCCCC(=O)O[C@@H]1[C@@H](C)[C@@]2(O)[C@@H](C=C(CO)C[C@]3(O)C(=O)C(C)=C[C@@H]23)[C@@H]2C(C)(C)[C@]12OC(C)=O`, the outcome (in the assay with PBL; in [1]; in the assay with Jurkat; with Rat2 [3]; with Thymocyte [4]; in the assay with Lymphocyte [6]) was Active. Besides, the result in the assay with Lymphocyte [7] was Active. The result in the assay with Rat2 [2] and with Thymocyte [5] was inactive.
